Consider 10 compounds from ChEMBL document CHEMBL1137534, “Synthesis and screening for acetylcholinesterase inhibitor activity of some novel 2-butyl-1,3-diaza-spiro[4,4]non-1-en-4-ones: derivatives of irbesartan key intermediate” (Bioorg Med Chem, 2007).

Experiment [1] addresses T1, Acetylcholinesterase (Rattus norvegicus, UniProt P37136).
T1 sequence (P37136 whole entry): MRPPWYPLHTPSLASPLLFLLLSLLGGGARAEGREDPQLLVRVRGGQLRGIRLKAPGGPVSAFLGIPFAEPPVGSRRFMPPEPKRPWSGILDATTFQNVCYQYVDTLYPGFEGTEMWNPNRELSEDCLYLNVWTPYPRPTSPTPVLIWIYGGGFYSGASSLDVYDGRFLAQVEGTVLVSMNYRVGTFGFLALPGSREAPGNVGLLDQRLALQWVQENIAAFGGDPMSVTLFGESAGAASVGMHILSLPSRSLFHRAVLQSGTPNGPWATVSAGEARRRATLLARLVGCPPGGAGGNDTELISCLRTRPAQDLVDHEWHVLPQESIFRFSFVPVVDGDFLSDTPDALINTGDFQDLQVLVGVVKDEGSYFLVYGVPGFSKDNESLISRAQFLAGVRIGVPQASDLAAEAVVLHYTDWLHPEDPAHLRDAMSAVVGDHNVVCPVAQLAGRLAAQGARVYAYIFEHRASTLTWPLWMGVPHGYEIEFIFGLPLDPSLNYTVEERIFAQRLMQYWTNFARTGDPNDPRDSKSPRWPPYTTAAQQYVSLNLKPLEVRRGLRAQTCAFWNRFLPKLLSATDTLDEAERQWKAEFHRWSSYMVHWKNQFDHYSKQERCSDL
In words: Inhibition of Wistar rat brain AChE by Ellman colorimetric assay. Put shortly: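 Rat brain homogenate as the enzyme source. Ellman method with DTNB and 1.0 mM acetylthiocholine at 37 °C. Enzyme, buffer, DTNB and inhibitor were preincubated 10 min before substrate was added. Absorbance at 412 nm was read every 1 min for 10 min. Inhibitor range was 0–200 nM. IC50 is the concentration giving 50% inhibition; duplicate means.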
A general note: DTNB colorimetry detects thiols as they appear.

Experiment [2] deals with Acetylcholinesterase (Homo sapiens, UniProt P22303). As to the kind of experiment: Inhibition of human serum AChE by Ellman colorimetric assay. Put shortly:
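Crude AChE was the supernatant of fresh volunteer blood mixed with 3.8% trisodium citrate (9:1) and spun at 3000 rpm, 0 °C, 20 min. Ellman assay with DTNB and 1.0 mM acetylthiocholine at 37 °C, after 10 min preincubation with inhibitor. A412 was followed over 10 min. Inhibitor range was 0–200 nM. IC50 is the 50% inhibition point; duplicate means.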

For experiment [3], the target named is Acetylcholinesterase (Electrophorus electricus, UniProt O42275). As to the kind of experiment: Inhibition of electric eel AChE by Ellman colorimetric assay. Put shortly: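 Electric eel AChE stock was kept frozen in 0.1 M KH2PO4 (pH 8). Assay used phosphate buffer pH 8.0, DTNB and 1.0 mM acetylthiocholine at 37 °C, after 10 min enzyme–inhibitor preincubation. A412 was read at 1-min intervals for 10 min. Inhibitor range was 0–200 nM. IC50 was taken at 50% inhibition; duplicates, mean reported.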

In general, IC50 refers to the concentration that gives 50% inhibition. Read a high IC50 as a need for much substance.

Sequence of Acetylcholinesterase (Electrophorus electricus, UniProt O42275) (O42275 whole entry): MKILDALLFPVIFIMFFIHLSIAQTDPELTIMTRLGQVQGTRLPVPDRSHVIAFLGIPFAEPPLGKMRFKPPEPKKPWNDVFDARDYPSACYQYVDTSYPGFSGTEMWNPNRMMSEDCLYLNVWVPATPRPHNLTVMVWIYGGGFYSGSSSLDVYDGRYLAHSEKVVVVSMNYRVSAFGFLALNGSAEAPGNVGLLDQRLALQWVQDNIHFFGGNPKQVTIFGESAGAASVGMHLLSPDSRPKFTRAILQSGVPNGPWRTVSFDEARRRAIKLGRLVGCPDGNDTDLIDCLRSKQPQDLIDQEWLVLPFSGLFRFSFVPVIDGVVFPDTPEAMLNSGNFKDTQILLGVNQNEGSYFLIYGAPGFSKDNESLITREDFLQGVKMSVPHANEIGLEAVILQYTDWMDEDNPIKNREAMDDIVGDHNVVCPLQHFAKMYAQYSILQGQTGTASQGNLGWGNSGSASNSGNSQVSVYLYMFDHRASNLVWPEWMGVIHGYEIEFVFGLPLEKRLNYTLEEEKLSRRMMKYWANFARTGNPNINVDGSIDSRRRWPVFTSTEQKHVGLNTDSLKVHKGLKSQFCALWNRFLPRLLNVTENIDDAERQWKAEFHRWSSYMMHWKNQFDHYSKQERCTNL
Sequence of Acetylcholinesterase (Homo sapiens, UniProt P22303) (P22303 whole entry): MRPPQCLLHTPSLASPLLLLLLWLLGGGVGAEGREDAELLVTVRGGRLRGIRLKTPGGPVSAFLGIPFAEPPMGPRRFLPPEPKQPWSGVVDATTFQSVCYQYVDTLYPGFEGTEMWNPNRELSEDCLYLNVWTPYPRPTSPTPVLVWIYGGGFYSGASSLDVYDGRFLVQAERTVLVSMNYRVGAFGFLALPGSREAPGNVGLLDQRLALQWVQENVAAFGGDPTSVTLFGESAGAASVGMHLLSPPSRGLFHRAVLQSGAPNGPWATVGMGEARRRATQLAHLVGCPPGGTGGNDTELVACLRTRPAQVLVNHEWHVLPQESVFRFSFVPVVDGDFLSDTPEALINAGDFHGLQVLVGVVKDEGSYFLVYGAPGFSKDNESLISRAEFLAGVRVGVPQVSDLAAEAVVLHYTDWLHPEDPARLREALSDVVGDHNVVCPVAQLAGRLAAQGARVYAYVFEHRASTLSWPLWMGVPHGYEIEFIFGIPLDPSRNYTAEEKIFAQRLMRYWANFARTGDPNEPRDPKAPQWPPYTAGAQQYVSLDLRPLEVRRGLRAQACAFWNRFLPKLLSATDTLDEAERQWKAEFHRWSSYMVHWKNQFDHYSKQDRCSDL

Turning to `CCCCC1=NC2(CCCC2)C(=O)N1Cc1ccc(Br)cc1`, the half-maximal inhibitory concentration (IC50) stood at 70 nM at Acetylcholinesterase [1], 70 nM at Acetylcholinesterase [2] and 67.5 nM against Acetylcholinesterase [3].
As for `CCCCC1=NC2(CCCC2)C(=O)N1CCN1C(=O)c2ccccc2C1=O`, the IC50 turned out to be 234 nM on Acetylcholinesterase [1], 231 nM against Acetylcholinesterase [2] and 250 nM on Acetylcholinesterase [3].
Regarding `CCCCC1=NC2(CCCC2)C(=O)N1Cc1cc2c(cc1C)OCO2`, the IC50 amounted to 216 nM against Acetylcholinesterase [1], 232 nM at Acetylcholinesterase [2] and 212 nM at Acetylcholinesterase [3].
On the same counts, the results for `CCCCC1=NC2(CCCC2)C(=O)N1Cc1ccc(-c2ccccc2C#N)cc1` are 90 nM, 82.5 nM and 90 nM.
`CN(C)C(=O)Oc1cccc([N+](C)(C)C)c1` [NEOSTIGMINE BROMIDE]: the concentration for half-maximal inhibition (IC50) against Acetylcholinesterase [1] amounted to 35 nM; against Acetylcholinesterase [3], 47.5 nM.
In the case of `CCCCC1=NC2(CCCC2)C(=O)N1Cc1ccc([N+](=O)[O-])cc1`, the values for the IC50 against Acetylcholinesterase [1], on Acetylcholinesterase [2] and on Acetylcholinesterase [3] were 134 nM, 135 nM and 149 nM, respectively.
As for `CCCCC1=NC2(CCCC2)C(=O)N1Cc1ccc(-c2ccccc2C(=O)OC(C)(C)C)cc1`, the results for the IC50 on Acetylcholinesterase [1], against Acetylcholinesterase [2] and against Acetylcholinesterase [3] were 271 nM, 269 nM and 277 nM, respectively.
`CCCCC1=NC2(CCCC2)C(=O)N1Cc1cc(OC)c(OC)cc1Br`: the concentration for half-maximal inhibition (IC50) against Acetylcholinesterase [1] came out at 77.5 nM; at Acetylcholinesterase [2], 82.5 nM; at Acetylcholinesterase [3] it was 80 nM.
For `CCCCC1=NC2(CCCC2)C(=O)N1CC(=O)c1ccc(Cl)cc1`, in that order: 280 nM, 286 nM and 280 nM.
On the same counts, the results for `CCCCC1=NC2(CCCC2)C(=O)N1Cc1ccc(-c2ccccc2C(=O)OC)cc1` are 243 nM, 241 nM and 236 nM.
